Laboratory results: ChEMBL document CHEMBL5724801, “EUbOPEN Chemogenomics Library - Multiplex” (2024)
Values joined by “and” are separate entries in the source; they are usually repeats but may differ in a detail not shown here. Equal entries are not always repeated.

What follows are molecules tested on HEK-293T (assay: Multiplex assay against HEK293T). Settings: human, 12 h, 1 µM, compound concentration 1 uM.
Type: toxicity, cell-based
Summary of the method: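 Hoechst33342, BioTracker Green Microtubule Cytoskeleton Dye, MitoTracker Red and Annexin V Alexa Fluor 680 were added to live cells at seeding, and imaging on a CQ1 microscope at 37°C and 5% CO2 followed compound addition. Gating by CellPathfinder machine learning separated cells into Hoechst high-intensity objects or normal cells, then normal cells into healthy, pyknosed or fragmented nuclei, then pyknosed cells into mitotic or apoptotic. Per cents of healthy-nucleus cells are reported for the tubulin, mitochondrial-mass and membrane-permeability phenotypes.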

Q: Which results are given for `CCCCCCNC(=O)Nc1ccc(S(=O)(=O)Nc2ccc(CCNC[C@H](O)COc3ccc(O)cc3)cc2)cc1` [L-755507]?
A: Population Apoptotic (%): 35% and 31%; Population Fragmented Nuclei (%): 8% and 6%; Population Healthy Nuclei (%): 84% and 83%; Population Hoechst High Intensity Objects (%): 7%; Population Membrane Permeable-Phenotype (%): 0%; Population Mitochondria Different-Phenotype (%): 39% and 64%; Population Mitotic Cells (%): 64% and 68%; Population Normal (%): 92%; Population Pyknosed Nuclei (%): 7% and 10%; Population Tubulin-Different-Phenotype (%): 28% and 32%; Total Cell Count: 494 and 403

Q: Which results are given for `O=C(O)c1cc2ccccc2c(Cc2c(O)c(C(=O)O)cc3ccccc23)c1O` [PAMOIC ACID]?
A: Population Apoptotic (%): 30% and 58%; Population Fragmented Nuclei (%): 9% and 7%; Population Healthy Nuclei (%): 77%; Population Hoechst High Intensity Objects (%): 7% and 6%; Population Membrane Permeable-Phenotype (%): 0%; Population Mitochondria Different-Phenotype (%): 38% and 60%; Population Mitotic Cells (%): 69% and 41%; Population Normal (%): 92% and 93%; Population Pyknosed Nuclei (%): 12% and 15%; Population Tubulin-Different-Phenotype (%): 23% and 21%; Total Cell Count: 432 and 303

Same assay, conditions: human, 12 h, 10 µM, compound concentration 10 uM

Q: Which results are given for `CCCCCCNC(=O)Nc1ccc(S(=O)(=O)Nc2ccc(CCNC[C@H](O)COc3ccc(O)cc3)cc2)cc1` [L-755507]?
A: Population Apoptotic (%): 58% and 71%; Population Fragmented Nuclei (%): 10% and 8%; Population Healthy Nuclei (%): 74% and 79%; Population Hoechst High Intensity Objects (%): 17% and 7%; Population Membrane Permeable-Phenotype (%): 0%; Population Mitochondria Different-Phenotype (%): 69% and 87%; Population Mitotic Cells (%): 41% and 28%; Population Normal (%): 82% and 92%; Population Pyknosed Nuclei (%): 14% and 11%; Population Tubulin-Different-Phenotype (%): 68% and 61%; Total Cell Count: 384 and 341

Q: Which “Population Apoptotic (%)” value does the source give for `O=C(O)c1cc2ccccc2c(Cc2c(O)c(C(=O)O)cc3ccccc23)c1O` [PAMOIC ACID] here?
A: 34% and 52%

Q: What about the “Population Fragmented Nuclei (%)” value of the same molecule?
A: 8% and 4%

Q: And the “Population Healthy Nuclei (%)” value?
A: 79% and 81%

Q: What about the “Population Hoechst High Intensity Objects (%)” value of the same molecule?
A: 8%

Q: And the “Population Membrane Permeable-Phenotype (%)” value?
A: 0%

Q: What about the “Population Mitochondria Different-Phenotype (%)” value of the same molecule?
A: 44% and 55%

Q: What about the “Population Mitotic Cells (%)” value of the same molecule?
A: 65% and 47%

Q: What about the “Population Normal (%)” value of the same molecule?
A: 91%

Q: What about the “Population Pyknosed Nuclei (%)” value of the same molecule?
A: 12% and 13%

Q: And the “Population Tubulin-Different-Phenotype (%)” value?
A: 34% and 26%

Q: What about the “Total Cell Count” value of the same molecule?
A: 446 and 275

Same assay, conditions: human, 24 h, 1 µM, compound concentration 1 uM

Q: What does the source list for `CCCCCCNC(=O)Nc1ccc(S(=O)(=O)Nc2ccc(CCNC[C@H](O)COc3ccc(O)cc3)cc2)cc1` [L-755507]?
A: Population Apoptotic (%): 19% and 30%; Population Fragmented Nuclei (%): 9% and 11%; Population Healthy Nuclei (%): 80%; Population Hoechst High Intensity Objects (%): 5% and 4%; Population Membrane Permeable-Phenotype (%): 0%; Population Mitochondria Different-Phenotype (%): 20% and 42%; Population Mitotic Cells (%): 80% and 70%; Population Normal (%): 94% and 95%; Population Pyknosed Nuclei (%): 9% and 7%; Population Tubulin-Different-Phenotype (%): 20% and 22%; Total Cell Count: 634 and 547

Q: What does the source list for `O=C(O)c1cc2ccccc2c(Cc2c(O)c(C(=O)O)cc3ccccc23)c1O` [PAMOIC ACID]?
A: Population Apoptotic (%): 29% and 40%; Population Fragmented Nuclei (%): 8% and 5%; Population Healthy Nuclei (%): 78% and 86%; Population Hoechst High Intensity Objects (%): 6%; Population Membrane Permeable-Phenotype (%): 1% and 0%; Population Mitochondria Different-Phenotype (%): 22% and 39%; Population Mitotic Cells (%): 70% and 59%; Population Normal (%): 93%; Population Pyknosed Nuclei (%): 12% and 7%; Population Tubulin-Different-Phenotype (%): 16%; Total Cell Count: 559 and 378

Same assay, conditions: human, 24 h, 10 µM, compound concentration 10 uM

Q: How did the “Population Apoptotic (%)” value turn out when `CCCCCCNC(=O)Nc1ccc(S(=O)(=O)Nc2ccc(CCNC[C@H](O)COc3ccc(O)cc3)cc2)cc1` [L-755507] was run?
A: 26% and 48%

Q: What about the “Population Fragmented Nuclei (%)” value of the same molecule?
A: 8% and 7%

Q: And the “Population Healthy Nuclei (%)” value?
A: 80% and 83%

Q: And the “Population Hoechst High Intensity Objects (%)” value?
A: 14% and 9%

Q: And the “Population Membrane Permeable-Phenotype (%)” value?
A: 0%

Q: And the “Population Mitochondria Different-Phenotype (%)” value?
A: 59% and 68%

Q: And the “Population Mitotic Cells (%)” value?
A: 73% and 51%

Q: What about the “Population Normal (%)” value of the same molecule?
A: 85% and 90%

Q: And the “Population Pyknosed Nuclei (%)” value?
A: 11% and 9%

Q: What about the “Population Tubulin-Different-Phenotype (%)” value of the same molecule?
A: 42% and 51%

Q: And the “Total Cell Count” value?
A: 461 and 402

Q: With `O=C(O)c1cc2ccccc2c(Cc2c(O)c(C(=O)O)cc3ccccc23)c1O` [PAMOIC ACID] as the molecule, how does the “Population Apoptotic (%)” value read?
A: 29% and 41%

Q: What about the “Population Fragmented Nuclei (%)” value of the same molecule?
A: 9% and 5%

Q: What about the “Population Healthy Nuclei (%)” value of the same molecule?
A: 75% and 79%

Q: And the “Population Hoechst High Intensity Objects (%)” value?
A: 5% and 7%

Q: And the “Population Membrane Permeable-Phenotype (%)” value?
A: 0%

Q: And the “Population Mitochondria Different-Phenotype (%)” value?
A: 27% and 43%

Q: What about the “Population Mitotic Cells (%)” value of the same molecule?
A: 70% and 58%

Q: And the “Population Normal (%)” value?
A: 94% and 92%

Q: And the “Population Pyknosed Nuclei (%)” value?
A: 14% and 15%

Q: What about the “Population Tubulin-Different-Phenotype (%)” value of the same molecule?
A: 22% and 18%

Q: And the “Total Cell Count” value?
A: 592 and 365

Same assay, conditions: human, 48 h, 1 µM, compound concentration 1 uM

Q: For `CCCCCCNC(=O)Nc1ccc(S(=O)(=O)Nc2ccc(CCNC[C@H](O)COc3ccc(O)cc3)cc2)cc1` [L-755507], which “Population Apoptotic (%)” value is on record?
A: 10% and 15%

Q: What about the “Population Fragmented Nuclei (%)” value of the same molecule?
A: 12% and 13%

Q: What about the “Population Healthy Nuclei (%)” value of the same molecule?
A: 81% and 80%

Q: What about the “Population Hoechst High Intensity Objects (%)” value of the same molecule?
A: 3% and 5%

Q: And the “Population Membrane Permeable-Phenotype (%)” value?
A: 2%

Q: And the “Population Mitochondria Different-Phenotype (%)” value?
A: 16% and 24%

Q: What about the “Population Mitotic Cells (%)” value of the same molecule?
A: 89% and 84%

Q: What about the “Population Normal (%)” value of the same molecule?
A: 96% and 94%

Q: What about the “Population Pyknosed Nuclei (%)” value of the same molecule?
A: 6%

Q: What about the “Population Tubulin-Different-Phenotype (%)” value of the same molecule?
A: 15% and 20%

Q: What about the “Total Cell Count” value of the same molecule?
A: 1052 and 775

Q: How did the “Population Apoptotic (%)” value turn out when `O=C(O)c1cc2ccccc2c(Cc2c(O)c(C(=O)O)cc3ccccc23)c1O` [PAMOIC ACID] was run?
A: 18% and 48%

Q: What about the “Population Fragmented Nuclei (%)” value of the same molecule?
A: 11% and 8%

Q: What about the “Population Healthy Nuclei (%)” value of the same molecule?
A: 81% and 84%

Q: And the “Population Hoechst High Intensity Objects (%)” value?
A: 2% and 7%

Q: And the “Population Membrane Permeable-Phenotype (%)” value?
A: 1% and 0%

Q: What about the “Population Mitochondria Different-Phenotype (%)” value of the same molecule?
A: 13% and 27%

Q: What about the “Population Mitotic Cells (%)” value of the same molecule?
A: 81% and 51%

Q: What about the “Population Normal (%)” value of the same molecule?
A: 97% and 92%

Q: And the “Population Pyknosed Nuclei (%)” value?
A: 7% and 6%

Q: And the “Population Tubulin-Different-Phenotype (%)” value?
A: 10% and 11%

Q: What about the “Total Cell Count” value of the same molecule?
A: 998 and 494

Same assay, conditions: human, 48 h, 10 µM, compound concentration 10 uM

Q: `CCCCCCNC(=O)Nc1ccc(S(=O)(=O)Nc2ccc(CCNC[C@H](O)COc3ccc(O)cc3)cc2)cc1` [L-755507] was tested. Which “Population Apoptotic (%)” value did it give?
A: 46% and 65%

Q: And the “Population Fragmented Nuclei (%)” value?
A: 15% and 13%

Q: And the “Population Healthy Nuclei (%)” value?
A: 75% and 80%

Q: What about the “Population Hoechst High Intensity Objects (%)” value of the same molecule?
A: 11% and 8%

Q: What about the “Population Membrane Permeable-Phenotype (%)” value of the same molecule?
A: 1% and 0%

Q: And the “Population Mitochondria Different-Phenotype (%)” value?
A: 36% and 47%

Q: And the “Population Mitotic Cells (%)” value?
A: 53% and 34%

Q: What about the “Population Normal (%)” value of the same molecule?
A: 88% and 91%

Q: What about the “Population Pyknosed Nuclei (%)” value of the same molecule?
A: 9% and 5%

Q: And the “Population Tubulin-Different-Phenotype (%)” value?
A: 32% and 39%

Q: And the “Total Cell Count” value?
A: 598 and 596

Q: Which results are given for `O=C(O)c1cc2ccccc2c(Cc2c(O)c(C(=O)O)cc3ccccc23)c1O` [PAMOIC ACID]?
A: Population Apoptotic (%): 24% and 36%; Population Fragmented Nuclei (%): 13% and 11%; Population Healthy Nuclei (%): 79% and 82%; Population Hoechst High Intensity Objects (%): 3% and 7%; Population Membrane Permeable-Phenotype (%): 0%; Population Mitochondria Different-Phenotype (%): 18% and 27%; Population Mitotic Cells (%): 75% and 64%; Population Normal (%): 96% and 92%; Population Pyknosed Nuclei (%): 7% and 5%; Population Tubulin-Different-Phenotype (%): 10% and 12%; Total Cell Count: 879 and 517
